Reference: ChEMBL document CHEMBL4152260, “Design, synthesis and biological evaluation of novel quinazoline-2,4-diones conjugated with different amino acids as potential chitin synthase inhibitors” (Eur J Med Chem, 2018)
Values after ≈ are worked out from the molar mass of the structure shown.

Tests used:
Cryptococcus neoformans [1] = assay: Antifungal activity against Cryptococcus neoformans ATCC 32719 measured after 48 hrs by two-dimensional broth microdilution checkboard method; format: functional; details: ATCC 32719, 48 h
Procedure, shortened: (§1)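 MICs of each agent alone re-determined in the checkerboard run. Two-dimensional broth microdilution per CLSI M27-A3, 35 °C for 48 h, each test performed twice (duplicate).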

[2] = Inhibition of yeast chitin synthase using UDP-GlcNAc as substrate measured after 1 hr; parameters: species or system Saccharomyces cerevisiae
Procedure, shortened: (§2)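 Membrane CHS from S. cerevisiae CGMCC2.145 (YPAD, 30 °C, 48 h; sonication; 55000 g pellet in Tris/33% glycerol). Wells coated with WGA and blocked with BSA. Reaction in pH 6.8 Tris-maleate with 40 mM GlcNAc, 2 mM UDP-GlcNAc, 37 °C, 1 h. Product detected with WGA-HRP and TMB/H2O2, A450. Test solutions 300–18.75 μg/mL. Inhibition = (B0−Bn)/(B0−OD0); IC50 from log c plot.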

Aspergillus fumigatus [3] = assay: Antifungal activity against Aspergillus fumigatus GIMCC 3.19 measured after 24 hrs; format: functional; details: GIMCC 3.19, 24 h
Cryptococcus neoformans [4] = assay: Synergistic antifungal activity against Cryptococcus neoformans ATCC 32719 assessed as FIC index measured after 48 hrs in presence of fluconazole by two-dimensional broth microdilution checkboard method; format: functional
Procedure, shortened: (§3)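 Two-dimensional broth microdilution checkerboard combining test agent with fluconazole per CLSI M27-A3, 35 °C for 48 h, duplicate runs. Combination MICs read. FIC index = MIC_A(comb)/MIC_A(alone) + MIC_B(comb)/MIC_B(alone). Interaction classed synergistic ≤0.5, indifferent >0.5–4, antagonistic >4.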

Cryptococcus neoformans [5] = assay: Antifungal activity against Cryptococcus neoformans ATCC 32719 measured after 24 hrs; format: functional; details: ATCC 32719, 24 h
Candida albicans [6] = assay: Synergistic antifungal activity against Candida albicans ATCC 76615 measured after 48 hrs in presence of fluconazole by two-dimensional broth microdilution checkboard method; format: functional; details: ATCC 76615, 48 h; procedure, shortened: as §3
Candida albicans [7] = assay: Synergistic antifungal activity against Candida albicans ATCC 76615 assessed as fluconazole MIC mesured after 48 hrs by two-dimensional broth microdilution checkboard method; format: functional; details: ATCC 76615, 48 h; procedure, shortened: as §3
Aspergillus fumigatus [8] = assay: Synergistic antifungal activity against Aspergillus fumigatus GIMCC 3.19 measured after 48 hrs in presence of fluconazole by two-dimensional broth microdilution checkboard method; format: functional; details: GIMCC 3.19, 48 h; procedure, shortened: as §3
Cryptococcus neoformans [9] = assay: Synergistic antifungal activity against Cryptococcus neoformans ATCC 32719 measured after 48 hrs in presence of fluconazole by two-dimensional broth microdilution checkboard method; format: functional; details: ATCC 32719, 48 h; procedure, shortened: as §3
Aspergillus flavus [10] = assay: Synergistic antifungal activity against Aspergillus flavus ATCC 16870 measured after 48 hrs in presence of fluconazole by two-dimensional broth microdilution checkboard method; format: functional; details: ATCC 16870, 48 h; procedure, shortened: as §3
Aspergillus flavus [11] = assay: Antifungal activity against Aspergillus flavus ATCC 16870 measured after 24 hrs; format: functional; details: ATCC 16870, 24 h
Aspergillus flavus [12] = assay: Synergistic antifungal activity against Aspergillus flavus ATCC 16870 assessed as fluconazole MIC mesured after 48 hrs by two-dimensional broth microdilution checkboard method; format: functional; details: ATCC 16870, 48 h; procedure, shortened: as §3
Aspergillus fumigatus [13] = assay: Synergistic antifungal activity against Aspergillus fumigatus GIMCC 3.19 assessed as fluconazole MIC mesured after 48 hrs by two-dimensional broth microdilution checkboard method; format: functional; details: GIMCC 3.19, 48 h; procedure, shortened: as §3
Aspergillus fumigatus [14] = assay: Antifungal activity against Aspergillus fumigatus GIMCC 3.19 measured after 48 hrs by two-dimensional broth microdilution checkboard method; format: functional; details: GIMCC 3.19, 48 h; procedure, shortened: as §1
Candida albicans [15] = assay: Antifungal activity against Candida albicans ATCC 76615 measured after 24 hrs; format: functional; details: ATCC 76615, 24 h
Saccharomyces cerevisiae = assay: Inhibition of yeast chitin synthase at 300 ug/ml using UDP-GlcNAc as substrate measured after 1 hr relative to control; procedure, shortened: as §2
Cryptococcus neoformans [16] = assay: Synergistic antifungal activity against Cryptococcus neoformans ATCC 32719 assessed as fluconazole MIC mesured after 48 hrs by two-dimensional broth microdilution checkboard method; format: functional; details: ATCC 32719, 48 h; procedure, shortened: as §3
Candida albicans [17] = assay: Synergistic antifungal activity against Candida albicans ATCC 76615 assessed as FIC index measured after 48 hrs in presence of fluconazole by two-dimensional broth microdilution checkboard method; format: functional; procedure, shortened: as §3
Aspergillus flavus [18] = assay: Synergistic antifungal activity against Aspergillus flavus ATCC 16870 assessed as FIC index measured after 48 hrs in presence of fluconazole by two-dimensional broth microdilution checkboard method; format: functional; procedure, shortened: as §3
Aspergillus flavus [19] = assay: Antifungal activity against Aspergillus flavus ATCC 16870 measured after 48 hrs by two-dimensional broth microdilution checkboard method; format: functional; details: ATCC 16870, 48 h; procedure, shortened: as §1
Aspergillus fumigatus [20] = assay: Synergistic antifungal activity against Aspergillus fumigatus GIMCC 3.19 assessed as FIC index measured after 48 hrs in presence of fluconazole by two-dimensional broth microdilution checkboard method; format: functional; procedure, shortened: as §3
Candida albicans [21] = assay: Antifungal activity against Candida albicans ATCC 76615 measured after 48 hrs by two-dimensional broth microdilution checkboard method; format: functional; details: ATCC 76615, 48 h; procedure, shortened: as §1

Compound	IC50 [2] [µM]	MIC (Aspergillus fumigatus [3]) [µM]	MIC (Cryptococcus neoformans [5]) [µM]	MIC (Aspergillus flavus [11]) [µM]	MIC (Candida albicans [15]) [µM]	inhibition (Saccharomyces cerevisiae) [%]	also measured
Cn1c(=O)n(CC(=O)NC(Cc2ccc(OC(=O)Cn3c(=O)c4ccccc4n(C)c3=O)cc2)C(=O)O)c(=O)c2ccccc21 (stereo not given)	166	410 (≈ 252 µg/mL)	410 (≈ 252 µg/mL)	410 (≈ 252 µg/mL)	830 (≈ 509 µg/mL)	65.3	MIC (Cryptococcus neoformans [1]): 417 µM (≈ 256 µg/mL); fractional inhibitory concentration index (FICI) (Cryptococcus neoformans [4]): 0.5625; MIC (Candida albicans [6]): 417 µM; MIC (Candida albicans [7]): 13 µM; MIC (Aspergillus fumigatus [8]): 209 µM; MIC (Cryptococcus neoformans [9]): 26 µM; MIC (Aspergillus flavus [10]): 209 µM; MIC (Aspergillus flavus [12]): 26 µM; MIC (Aspergillus fumigatus [13]): 52 µM; MIC (Aspergillus fumigatus [14]): 834 µM (≈ 512 µg/mL); MIC (Cryptococcus neoformans [16]): 52 µM; fractional inhibitory concentration index (FICI) (Candida albicans [17]): 1.125; fractional inhibitory concentration index (FICI) (Aspergillus flavus [18]): 0.625; MIC (Aspergillus flavus [19]): 417 µM (≈ 256 µg/mL); fractional inhibitory concentration index (FICI) (Aspergillus fumigatus [20]): 0.3125; MIC (Candida albicans [21]): 417 µM (≈ 256 µg/mL)
Cn1c(=O)n(CC(=O)N[C@@H](Cc2c[nH]c3ccccc23)C(=O)O)c(=O)c2ccccc21		> 1210	600 (≈ 252 µg/mL)	600 (≈ 252 µg/mL)	> 1210	43.8	
Cn1c(=O)n(CC(=O)N2CCC[C@H]2C(=O)O)c(=O)c2ccccc21	180	770 (≈ 255 µg/mL)	770 (≈ 255 µg/mL)	1540 (≈ 510 µg/mL)	> 1540	75.5	MIC (Cryptococcus neoformans [1]): 773 µM (≈ 256 µg/mL); fractional inhibitory concentration index (FICI) (Cryptococcus neoformans [4]): 1.5; MIC (Candida albicans [6]): 386 µM; MIC (Candida albicans [7]): 13 µM; MIC (Aspergillus fumigatus [8]): 1540 µM; MIC (Cryptococcus neoformans [9]): 386 µM; MIC (Aspergillus flavus [10]): 193 µM; MIC (Aspergillus flavus [12]): 7 µM; MIC (Aspergillus fumigatus [13]): 13 µM; MIC (Aspergillus fumigatus [14]): 1540 µM (≈ 512 µg/mL); MIC (Cryptococcus neoformans [16]): 104 µM; fractional inhibitory concentration index (FICI) (Candida albicans [17]): 0.625; fractional inhibitory concentration index (FICI) (Aspergillus flavus [18]): 0.3125; MIC (Aspergillus flavus [19]): 773 µM (≈ 256 µg/mL); fractional inhibitory concentration index (FICI) (Aspergillus fumigatus [20]): 1.0625; MIC (Candida albicans [21]): 773 µM (≈ 256 µg/mL)
CCC(NC(=O)Cn1c(=O)c2ccccc2n(C)c1=O)C(=O)O (stereo not given)		800 (≈ 255 µg/mL)	800 (≈ 255 µg/mL)	1600 (≈ 511 µg/mL)	> 1600	13.2	
Cn1c(=O)n(CC(=O)N[C@@H](CO)C(=O)O)c(=O)c2ccccc21		790 (≈ 254 µg/mL)	> 1590	1590 (≈ 511 µg/mL)	> 1590	56.2	
CC(C)C[C@H](NC(=O)Cn1c(=O)c2ccccc2n(C)c1=O)C(=O)O		730 (≈ 254 µg/mL)	> 1470	> 1470	> 1470	52.8	
Cn1c(=O)n(CC(=O)N[C@@H](Cc2cnc[nH]2)C(=O)O)c(=O)c2ccccc21	300	1370 (≈ 509 µg/mL)	680 (≈ 253 µg/mL)	> 1370	> 1370	61.5	
Cn1c(=O)n(CC(=O)N[C@@H](Cc2ccccc2)C(=O)O)c(=O)c2ccccc21		> 1340	> 1340	> 1340	> 1340	50.5	
